Most compounds without a hit are left out; they make up all but 2.9% or so of the library.
5HT1a antag = blocks the human serotonin 5-HT1a receptor; P08908; CHO 5-HT1a Ga15 NFAT-bla reporter, antagonist mode; inhibition, % at 10 µM; 62,000 compounds, 0.68% hits; AID 612;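 active means inhibition above the mean of all tested compounds plus 3 SD, cut at about 43% in these data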;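 further: receptor stimulated by 5-CT agonist at 100 nM near EC80; beta-lactamase reporter measured by ratiometric fluorescence of a cleavable substrate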
5HT1E ag = agonists of human 5-HT1E serotonin receptor. 65,000 compounds, 0.69% hits. P28566. CHO 5-HT1E Ga15 NFAT-bla reporter, FRET; 0% DMSO wells, 100% control agonist wells. activation, % at 6 µM;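 active means activation above a set limit, the screen-wide mean activation plus 3 SD, cut at about 8.5% in these data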;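 further: 100% = positive control agonist at 1 µM giving full maximal response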
S1P3 agonist = agonists of human S1P3 receptor; S1P3 NFAT-BLA reporter cells, agonism, FRET ratio; relative to 1 µM S1P, basal subtracted; activation, % at 4.5 µM; 60,000 compounds, 0.1% hits; AID 373;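 active means activation above the screen-wide mean plus 3 SD, cut at about 4.5% in these data, passing the limit was not always enough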
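Assay system: stable CHO line with human S1P3, Gα16, NFAT-BLA reporter; Detection: FRET β-lactamase substrate fluorescence, excitation 405 nm, 460/535 nm emission ratio, background-subtracted; Read-out: percent activation versus median 1 µM S1P response, basal-subtracted, per plate; Incubation: cells plated overnight, compound 4 h 37 °C, substrate 2 h RT.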
HTR1A agonist = activates the human 5-HT1a serotonin receptor | P08908 | CHO 5-HT1a Ga15 NFAT-bla reporter, FRET ratio; 0% basal, 100% maximal reference agonist | activation, % at 10 µM | 65,000 compounds, 0.56% hits | AID 567;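 active means activation above the screen-wide mean activation plus 3 SD, cut at about 19% in these data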;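 further: 0% = DMSO wells and 100% = 5-CT at EC100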
5HT1E antag = 5-HT1E (human) receptor antagonism | inhibition, % at 6 µM | CHO 5-HT1E Ga15 NFAT-bla reporter, FRET, antagonist | AID 571 | 65,000 compounds, 0.99% hits;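 active means inhibition above a set limit, the mean inhibition across every tested compound plus 3 SD, cut at about 29% in these data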;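 further: signal is the 460 over 535 nm emission ratio of beta-lactamase substrate; 0% = agonist plus DMSO wells and 100% = wells without agonist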
S1P1 ag pot = activates or potentiates agonism at human S1P1 receptor | S1P1 CRE-bla cells, forskolin, beta-lactamase FRET, potentiator mode; S1P1 agonist co-added at EC20, 2 nM; 100% = saturating reference agonist, 0% = basal | activation, % at 9.5 µM | 56,000 compounds, 0.57% hits;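 active means activation above a cutoff set at the mean activation of all tested compounds plus 3 SD, cut at about 54% in these data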;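 further: forskolin at 4 µM as EC80 and the EC20 agonist is SEW2871; 100% = SEW2871 at its EC100 plus forskolin at EC80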
Target sequence (P21453 whole entry, looked up): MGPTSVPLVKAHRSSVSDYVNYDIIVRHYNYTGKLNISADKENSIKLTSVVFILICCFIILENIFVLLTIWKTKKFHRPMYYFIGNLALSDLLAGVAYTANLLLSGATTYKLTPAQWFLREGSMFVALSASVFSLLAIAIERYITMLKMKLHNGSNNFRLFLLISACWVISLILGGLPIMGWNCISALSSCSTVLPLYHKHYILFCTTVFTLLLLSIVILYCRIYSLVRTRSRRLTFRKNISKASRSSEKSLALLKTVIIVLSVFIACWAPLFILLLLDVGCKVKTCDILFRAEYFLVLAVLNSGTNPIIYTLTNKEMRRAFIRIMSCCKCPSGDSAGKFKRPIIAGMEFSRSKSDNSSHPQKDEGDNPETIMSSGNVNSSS
Starred values were filed as active, the others as inactive; · = not tested or not shown.

SMILES	5HT1a antag	5HT1E ag	S1P3 agonist	HTR1A agonist	5HT1E antag	S1P1 ag pot
COc1ccc(OC)c2[nH]c(=O)c(CCNC(=O)c3ccc(Br)o3)cc12	-6.7	-0.5	0.0	-3.6	2.1	-16.1
CCOC(=O)c1nn(-c2ccccc2)c(C#N)c1NC(=O)c1nn(CC)cc1Br	17.1	0.0	-0.8	1.6	54.4*	-44.1
COc1ccc(-n2ccnc2SCC(=O)Nc2ccc(OC)cc2OC)cc1	-0.7	-0.8	-0.3	-0.7	0.9	-6.4
Cn1cccc1Cc1nnc(SCC(=O)Nc2ccc3c(c2)OCCO3)n1CCc1ccccc1	20.3	0.2	-0.5	-2.4	2.2	-5.1
Cc1nc2sc(C(c3ccc(F)cc3)N3CCN(C(=O)c4ccco4)CC3)c(O)n2n1 (configuration not stated)	-8.7	-0.5	0.8	0.2	-5.0	5.4
O=C(Cc1cccs1)N1CCCC(c2nc3c(nnn3Cc3cccc(Cl)c3)c(=O)[nH]2)C1 (configuration not stated)	-12.9	-0.5	0.1	1.2	-7.2	-28.5
c1ccc(C(Cc2nc(-c3ccccn3)no2)c2ccccc2)cc1	-16.4	0.3	10.7*	1.4	-15.4	13.6
COc1ccc(-c2nnc(-c3ccc(Br)o3)o2)cc1OC	-10.3	0.2	-0.2	-0.5	-2.1	10.5
CC(=O)Nc1nc(=O)c2ccccc2s1	47.3*	-0.7	-1.5	-5.5	-10.0	-1.3
Clc1ccc(OCc2nnc(SCc3nc4ccccc4[nH]3)n2Cc2ccco2)cc1	0.9	0.8	-0.8	-1.1	3.5	61.0*
CCOC(=O)N1CCC(Nc2c(-c3ccc(C)c(C)c3)c(=O)c2=O)CC1	2.6	-0.2	0.7	-2.8	1.3	19.6
O=C1c2[nH]nc(-c3ccccc3O)c2C(c2ccccc2)N1Cc1ccco1 (configuration not stated)	44.4*	0.3	-1.9	1.7	-7.8	-9.9
Cc1ccccc1Cn1ccc(NC(=O)c2cc3nc(-c4ccco4)cc(C(F)(F)F)n3n2)n1	-14.8	1.7	0.2	74.0*	-5.4	-35.2
Cc1c(C(=O)O)[nH]c2c1C(=O)CC(c1ccccc1)C2 (configuration not stated)	-11.6	0.2	·	0.3	4.9	·
Clc1ccccc1CSc1ncccn1	-1.2	0.1	-0.6	-0.7	-6.5	-10.7
O=C(Nc1ccccc1Oc1ccccc1)C1CC1	16.4	-0.9	-0.6	-1.2	1.2	·
CCOC(=O)COc1ccc2c(c1)c(C(=O)OCC)c(C)n2CC	8.7	-0.5	-1.1	-1.0	5.8	-5.9
O=C(NCCCn1ccnc1)c1ccncc1	0.3	0.7	-0.6	0.3	-7.3	-12.6
CN(C)CCCn1c(NC(=O)C2CCCCC2)nc2ccccc21	·	53.8*	-1.5	-0.2	-6.7	17.2
CC(C)CCNC(=O)CN(Cc1ccc2c(c1)OCO2)C(=O)CCC(=O)Nc1ccccn1	-11.7	-0.4	-0.9	-1.4	-2.2	-6.4
CCN1C(=O)c2cccc3c(S(=O)(=O)Nc4ccc(OC)cc4OC)ccc1c23	2.2	-0.2	-1.4	-2.2	-0.2	1.0
CCCN(C#N)c1nc(NCC)nc(NC(C)C)n1	8.3	0.8	-0.2	-0.6	28.6*	-25.6
Cc1cccc(N2CCN(C(=O)c3ccc(CS(=O)(=O)c4ccccc4C)o3)CC2C)c1 (configuration not stated)	45.6*	0.3	-1.8	1.1	39.5*	6.4
CCOC(=O)Nc1ccc2c(c1)N(C(=O)CCN1CCOCC1)c1ccccc1S2	2.2	0.4	-0.9	-0.8	7.5	-28.7
Cc1cccc(-c2cc3nc4c(c(N5CCCC(O)C5)n3n2)CCC4)c1 (configuration not stated)	20.4	0.2	-0.7	-1.7	49.8*	-8.2
SMILES	5HT1a antag	5HT1E ag	S1P3 agonist	HTR1A agonist	5HT1E antag	S1P1 ag pot
O=C(c1ccccc1)N1CCN(CC2CC=CCC2)CC1 (configuration not stated)	-9.7	9.2*	1.2	-0.3	1.5	1.6
C=CCSc1nc(N)c2c(C)c(C)sc2n1	-4.7	0.3	-0.6	48.9*	4.3	-31.1
CC(OC(=O)c1cccs1)C(=O)NCc1ccco1 (configuration not stated)	-9.6	15.7*	0.6	5.0	-6.0	-10.5
CC(Oc1ccccc1Br)C(=O)N1CCc2ccccc21 (configuration not stated)	18.7	-1.2	9.9*	-2.6	4.4	87.3*
CCn1cc(C(=O)NCc2ccc(C)o2)c2cc(OC)c(OC)cc2c1=O	10.4	-0.6	-0.4	0.7	29.0*	-37.9
O=c1cc(CN2CCN(C/C=C/c3ccccc3)CC2)c2cc(O)ccc2o1	44.0*	0.4	-1.1	0.2	16.4	16.4
COc1ccc(Cl)cc1NC(=O)CCN1CCN(c2ccccc2C)CC1	8.7	1.1	·	2.3	-5.6	·
COc1ccc(C2C=C(c3ccc(Cl)cc3)Nc3nc(NC(C)=O)nn32)cc1 (configuration not stated)	·	0.0	-1.4	-2.0	14.2	25.4
Cc1ccc(OC(=O)c2cccc(C(=O)Oc3ccc(C)cn3)n2)nc1	-0.2	-0.5	-0.6	-5.5	2.6	-17.2
CCOC(=O)c1ccccc1NC(=O)c1cc(S(=O)(=O)N2CCOCC2)ccc1F	12.0	0.1	-0.7	2.3	29.4*	4.4
Cc1nc(SCCCSc2n[nH]c(C)n2)n[nH]1	-1.8	0.4	-0.3	-4.6	1.2	·
Clc1ccc2[nH]c3c(NCCCN4CCOCC4)ncnc3c2c1	·	-1.0	-1.9	2.9	22.8	-46.5
N#Cc1c(NC(=O)CSC2=NCCS2)sc2c1CCCC2	10.9	-1.6	-1.2	-2.8	15.3	-3.1
CCOC(=O)c1sc2nc(NC(=O)C3CCCCC3)sc2c1C	-12.4	-0.6	-1.6	-4.1	-7.8	73.5*
Cn1cccc1C(=O)c1ccc(Cl)cc1Cl	3.6	-0.3	-1.4	-3.1	10.8	0.2
Cc1[nH]c(=O)[nH]c(=O)c1CSc1nnc([C@@H](NC(=O)OC(C)(C)C)C(C)C)o1	-9.0	0.1	0.1	0.3	-19.1	10.2
CCC(CC)c1nc2cc(OC)c(OC)cc2c(=O)o1	·	35.0*	-1.5	-1.1	-1.7	3.8
CCOC(=O)CS(=O)(=O)c1nc(-c2ccccc2)cc(C(F)(F)F)n1	104.8*	4.6	-0.7	-6.6	107.8*	1.8
COc1ccc(CC(=O)Nc2c3c(nn2-c2cccc(C)c2C)CS(=O)C3)cc1 (configuration not stated)	0.1	19.1*	0.8	1.4	-0.4	1.7
CCOC(=O)N1CCC(N2Cc3cccc(C(=O)O)c3C2=O)CC1	-2.5	0.2	-1.1	82.9*	-6.4	-16.1
COc1cccc(OC)c1OCCCCN1CCCC1	-9.8	0.8	-0.4	-2.4	-1.3	-2.1

Screening results as filed in PubChem.
